Only some compounds are listed: those with a hit (about 3.9% of all), similar ones and a draw of the others.
SR-BI DiI inh = inhibitors of SR-BI mediated HDL lipid uptake, primary screen, ldlA[mSR-BI] cells, fluorescence, single point; ldlA[mSR-BI] CHO cells, DiI-HDL uptake fluorescence, 3 h; inhibition, % at 12.5 µM; hit rate 0.96% among 320,000;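 active = mean replicate inhibition of at least 70% and a set share of replicates each scoring 70 or more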;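 also: 0% = median of neutral control wells and 100% = median of positive control wells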
Target sequence (Q61009 whole entry, looked up): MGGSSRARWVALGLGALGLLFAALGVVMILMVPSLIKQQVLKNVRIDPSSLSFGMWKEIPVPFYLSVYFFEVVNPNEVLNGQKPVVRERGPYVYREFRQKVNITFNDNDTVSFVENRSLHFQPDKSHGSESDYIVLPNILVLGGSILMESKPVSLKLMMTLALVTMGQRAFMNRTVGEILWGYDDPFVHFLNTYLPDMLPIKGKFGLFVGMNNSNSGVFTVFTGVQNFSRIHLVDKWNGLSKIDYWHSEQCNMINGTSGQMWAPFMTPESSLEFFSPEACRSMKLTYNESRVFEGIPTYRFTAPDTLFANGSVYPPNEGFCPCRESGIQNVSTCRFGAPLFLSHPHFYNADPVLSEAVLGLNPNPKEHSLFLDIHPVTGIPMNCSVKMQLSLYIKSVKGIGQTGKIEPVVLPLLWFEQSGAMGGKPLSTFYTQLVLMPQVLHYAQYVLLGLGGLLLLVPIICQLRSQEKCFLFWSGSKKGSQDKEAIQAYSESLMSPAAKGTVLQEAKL
ABCB6 inh MLPCN = ABCB6 transporter inhibitors, primary screen, K562-ABCB6 cells, flow cytometry, MLPCN library | ATP-binding cassette sub-family B member 6 (Homo sapiens), Q9NP58 | K562-ABCB6 porphyrin accumulation, 1 h; active compounds read low | fluorescence ratio to DMSO, % at 10 µM | hit rate 0.19% among 360,000;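 active = fluorescence ratio to DMSO below 75%, the collection mean minus 3 SD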;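 also: signal is porphyrin accumulated inside mitochondria; 100% equals median channel fluorescence of DMSO control wells; lower ratio means ABCB6 inhibition with less porphyrin fluorescence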
AHR activator = AHR activators, primary screen, cell-based, luminescence, luciferase reporter, human | Aryl hydrocarbon receptor (Homo sapiens), P35869 | AHR-responsive luciferase reporter cells | activation, % at 5 µM | hit rate 2.5% among 320,000; in the data active = activation above about 47%;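 also: 0% = vehicle wells and 100% = reference agonist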
FXN GAA850 act = FXN promoter activators, primary screen, cell-based, luciferase luminescence, HEK293 lucGAA850 | hit rate 0.56% among 360,000 | HEK293 lucGAA850 FXN promoter luciferase reporter, 24 h; percent of 10 µM SAHA response | AID 540364, 2011 | activation, % at 6 µM;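 active = activation above the average of all compounds screened plus 3 SD, cutoff fixed separately per campaign, cut at about 7.5% in these data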;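 also: 0% = DMSO wells and 100% = 10 µM SAHA wells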
SR-BI DiI-HDL act = activators of SR-BI mediated DiI-HDL uptake, primary screen, ldlA[mSR-BI] CHO cells, DiI fluorescence; AID 504775, 2011; activation, % at 12.5 µM; 3 h; 100 = double the neutral-control signal; hit rate 0.096% among 320,000;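 active = mean replicate activation of at least 60% and every replicate at or above 60%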;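 also: 0% = median plate neutral-control signal and 100% = twice that signal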
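System: CHO ldlA[mSR-BI] cells / Medium: HEPES-buffered (25 mM, pH 7.4) F12 plus 0.5% BSA / Probe or stimulus: labelled HDL, 10 µg/mL / Doses: single compound concentration, delivered by pin transfer / Schedule: 3 h, 37 °C / Measured by: DiI fluorescence, bottom read / Measure: cell-associated DiI fluorescence as measure of HDL uptake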
HIF activator = HIF pathway transcriptional activators, primary screen, cell-based, U2OS HRE-luciferase, luminescence | U2OS HRE-luciferase reporter; normalized: DMSO 0%, desferrioxamine 100% | activation, % at 7.5 µM (by protocol) | hit rate 0.32% among 300,000 | AID 1910, 2009;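 active = mean activation of at least 10% of the iron chelator positive control signal, with at least half of replicates also reaching 10%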
The depositor's hits bear a star; x = no result given.

SMILES | SR-BI DiI inh | ABCB6 inh MLPCN | AHR activator | FXN GAA850 act | SR-BI DiI-HDL act | HIF activator
O=C(N/N=C/c1cc(Br)ccc1O)C(=O)Nc1ccccc1OC(F)(F)C(F)F | 129* | 106 | 0 | -7 | -129 | 12*
Cc1[nH]nc(Nc2ccc(O)cc2)c1[N+](=O)[O-] | 4 | 101 | -4 | 1 | -4 | 0
COc1cccc(Nc2ncnc3ccc(Br)cc23)c1 | x | 92 | x | -6 | x | x
N#Cc1c(SCC(=O)OCc2ccccc2)nsc1SCC(=O)OCc1ccccc1 | 7 | 102 | 5 | 1 | -7 | 0
Cc1ccc(NC(=O)c2ccc(OCc3c(C)noc3C)cc2)cc1C | 89* | 92 | -3 | -1 | -89 | x
CCCC(=NCC(=O)O)C1=C(O)C(C(=O)OC)C(C)(C)CC1=O (centres undefined) | 3 | 104 | -2 | -1 | -3 | 0
CCS(=O)c1ccccc1C(=O)OC(C)C(=O)Nc1ccc(S(=O)(=O)N2CCCC2)cc1 (centres undefined) | 33 | 91 | 1 | -1 | -33 | 0
O=C(COC(=O)C1CCN(S(=O)(=O)c2cccs2)CC1)c1ccccc1 | -11 | 95 | 0 | 3 | 11 | 0
COc1ccc(C2C(C#N)C(C#N)N3CCCN23)cc1 (centres undefined) | -15 | 95 | 1 | -1 | 15 | 0
COCC(C)NC(=O)c1cc2cccc([N+](=O)[O-])c2[nH]1 (centres undefined) | 8 | 99 | 23 | 2 | -8 | 0
O=S(=O)(NCC(c1ccc2c(c1)OCO2)N1CCOCC1)c1ccc(Cl)cc1 (centres undefined) | -21 | 96 | 2 | 0 | 21 | -1
COc1ccc(CCNC(=O)c2ccc(N(C)S(=O)(=O)c3ccc(C)cc3)cc2)cc1OC | 74* | 100 | 2 | 0 | -74 | -1
O=C(Nc1ccc(Cl)cc1)Nc1nc(-c2ccccc2)cs1 | 25 | 99 | 12 | 1 | -25 | 0
Cc1ccc2ccc(C3C(=O)c4ccccc4C3=O)nc2c1 | 5 | 105 | 58* | 7 | -5 | 3
COc1ccc(CN2CCN(S(=O)(=O)c3ccccc3)CC2)c(OC)c1 | 8 | 103 | 52* | -4 | -8 | 0
Cc1nc(N2CCN(c3ccccn3)CC2)c2c(C)c(C(=O)Nc3ccc(F)cc3Cl)sc2n1 | -1 | 99 | -1 | 1 | 1 | 0
COc1cccc(Nc2nnc(SCC3CCCCO3)s2)c1 (centres undefined) | -19 | 100 | 51* | 5 | 19 | 3
CCOc1cc(NC(=S)NC)c(OCC)cc1NC(=O)c1ccco1 | -1 | 102 | 21 | 0 | 1 | 0
O=C(/C=C\c1ccc2c(c1)OCO2)Nc1c2c(nn1-c1ccc(Cl)cc1)CSC2 | 75* | 100 | 20 | -1 | -75 | 0
CC(C)C(=O)Nc1nc(-c2ccccc2)ns1 | 13 | 98 | 42 | 5 | -13 | 3
Cc1cc(C)c2sc(NNC(=O)c3ccc(S(=O)(=O)N4CCc5ccccc5C4)cc3)nc2c1 | 146* | 100 | 14 | -4 | -146 | 159*
Brc1cc(Br)c2nc(-c3cccs3)ccc2c1 | 15 | 101 | 52* | 4 | -15 | 3
CC(NC(=O)c1ccc2ccccc2n1)c1ccc(Br)cc1 (centres undefined) | -3 | 99 | 17 | 2 | 3 | -1
CC(C)CNC(=O)CN1C(=O)NC(Cc2c[nH]c3ccccc23)C1=O (centres undefined) | -3 | 99 | 3 | 1 | 3 | 0
Cc1ccccc1C(=O)N/N=C/c1ccc([N+](=O)[O-])s1 | -4 | 104 | -7 | -13 | 4 | -3
SMILES | SR-BI DiI inh | ABCB6 inh MLPCN | AHR activator | FXN GAA850 act | SR-BI DiI-HDL act | HIF activator
COc1cc(/C=N/n2cnnc2)ccc1OCCOc1ccccc1 | -5 | 97 | 6 | 1 | 5 | 0
O=C1C=C(c2cccc3c2Oc2ccccc2S3)C[C@@H](c2ccc(Cl)cc2)C1 | 3 | 96 | 2 | 3 | -3 | x
Cn1nnc(NC(=O)/C=C/c2ccco2)n1 | x | 102 | 10 | 1 | x | 0
O=C(NCCc1ccccc1)C1CCCN(c2cnccn2)C1 (centres undefined) | 6 | 105 | 64* | -2 | -6 | 1
O=S(=O)(NCC(c1ccc2c(c1)OCO2)N1CCOCC1)c1ccccc1 (centres undefined) | -347 | 100 | 1 | 1 | 347* | -2
CC(C)(C)OC(=O)NC(Cc1ccccc1)C(=O)O (centres undefined) | -34 | 94 | 0 | -2 | 34 | 0
CCn1c(=O)cc(OCC(=O)NCc2cccs2)c2ccccc21 | 15 | 98 | 68* | -1 | -15 | 0
COc1cc(C(C)=O)ccc1OCc1cc(C(=O)N(C)CCC2CCCCO2)no1 (centres undefined) | 11 | 99 | 23 | 2 | -11 | 3
Cc1sc2nc(SCC(=O)NCc3ccco3)[nH]c(=O)c2c1C | -3 | 103 | 55* | 3 | 3 | x
O=C(Nc1nc(-c2ccc([N+](=O)[O-])cc2)cs1)C1=COCCO1 | x | 95 | x | 0 | x | x
Cc1ccc(NC(=O)c2cc(NC(=O)c3ccco3)ccc2N2CCOCC2)cc1Cl | 74* | 91 | 5 | 0 | -74 | 1
O=C(OCCNc1nc(-c2ccccc2)nc2ccccc12)c1cccnc1 | 1 | 95 | 48* | 2 | -1 | 0
C(=N\n1cnnc1)/c1cccc(OCCOc2ccccc2)c1 | 29 | 98 | 64* | 3 | -29 | 1
O=C(Nc1cccc(S(=O)(=O)NCc2ccco2)c1)c1cc(-c2ccc(F)cc2)nc2ccccc12 | 74* | 102 | 6 | -1 | -74 | 0
CSc1ccccc1NC(=O)c1ccoc1C | 15 | 91 | 3 | 4 | -15 | 0
C[C@@H]1CN([C@H](C)CO)C(=O)CCCn2nncc2CO[C@H]1CN(C)S(=O)(=O)c1ccc(Cl)cc1 | x | 96 | x | 0 | x | x
COc1ccc(NC(=O)CCC(=O)Nc2nnc(C(C)C)s2)cc1Cl | 10 | 84 | 33 | 5 | -10 | 0
COc1ccccc1NC(=O)CSc1nnc2ccc(-c3cccnc3)nn12 | -1 | 97 | 58* | 3 | 1 | 0
O=C(NCCCn1ccnc1)Nc1cccc(Cl)c1 | -23 | 98 | 60* | -2 | 23 | 0

From PubChem
